Experimental data as given in ChEMBL document CHEMBL4613269, “2-((4-Arylpiperazin-1-yl)methyl)benzonitrile Derivatives as Orally Available Inhibitors of Hepatitis C Virus with a Novel Mechanism of Action” (J Med Chem, 2020).

Assays:
[1] = Cytotoxicity in human Huh7.5 cells assessed as reduction in cell viability incubated for 96 hrs by MTT assay; type: cell-based
Summary of the method: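 Huh7.5 cells seeded 24 h before compound addition. Viability read by MTT at 96 h. Eight-step 1:5 serial dilutions in triplicate; CC50 by Reed & Muench; three independent experiments.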

[2] = Selectivity index, ratio of CC50 for cytotoxicity in human Huh7.5 cells assessed as reduction in cell viability incubated for 96 hrs by MTT assay to EC50 for antiviral activity against HCV J6/JFH/JC1 infected in human Huh7.5 cells incubated for 72 hrs by In-Cell Western assay; type: toxicity, cell-based; settings: read-out: Ratio CC50/EC50
Summary of the method: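 HCVcc (MOI=0.1) infected Huh7.5 cells co-treated with eight-step 1:5 serial dilutions, triplicate wells. After 72 h, fixed, permeabilized, and stained for HCV Core and GAPDH with IR-dye secondaries. Core normalized to GAPDH. CC50 came from MTT at 96 h in uninfected Huh7.5 cells. EC50/CC50 were derived by Reed & Muench, mean ± SD of three independent experiments.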

Hepatitis C virus [3] = experiment: Antiviral activity against HCV J6/JFH/JC1 infected in human Huh7.5 cells incubated for 72 hrs by In-Cell Western assay; type: functional, organism-based, Hepacivirus hominis; settings: J6/JFH/JC1, Huh7.5, 72 h
Summary of the method: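 Huh7.5 cells infected with HCVcc (MOI 0.1) and treated with compound at the same time for 72 h. Cells fixed with PFA, permeabilized, then stained for HCV Core and GAPDH with IR-dye secondaries. Core signal normalized to GAPDH. Eight-step 1:5 dilutions in triplicate; EC50 by Reed & Muench; mean of three experiments.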

Coxsackievirus B3 = experiment: Antiviral activity against Coxsackievirus B3 infected in Vero cells assessed as reduction in virus-induced cytopathic effect incubated for 48 hrs by Reed-Muench method; type: functional, organism-based; settings: Enterovirus B
[4] = Cytotoxicity in African green monkey Vero cells assessed as reduction in cell viability; type: cell-based; settings: chlorocebus sabaeus
[5] = Selectivity index, ratio of CC50 for cytotoxicity in African green monkey Vero cells to EC50 for Antiviral activity against Coxsackievirus B3 infected in Vero cells; type: toxicity, cell-based; settings: read-out: Ratio CC50/EC50
Hepatitis C virus [6] = experiment: Antiviral activity against HCV J6/JFH/JC1 infected in human Huh7.5 cells assessed as reduction in viral RNA levels incubated for 72 hrs by qRT-PCR analysis; type: functional, organism-based, Hepacivirus hominis; settings: for EC50: J6/JFH/JC1, Huh7.5, 72 h
Summary of the method: (§1)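 Huh7.5 cells seeded 24 h, then infected with wild-type (or mutant) HCV with compound added at the same time. Incubated 72 h. Intracellular HCV RNA measured by qRT-PCR, 2^-ΔCt method, normalized to GAPDH. Eight-step 1:5 serial dilutions in triplicate; EC50 by Reed & Muench; three independent experiments.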

[7] = Selectivity index, ratio of CC50 for cytotoxicity in human Huh7.5 cells assessed as reduction in cell viability incubated for 96 hrs by MTT assay to EC50 antiviral activity against HCV J6/JFH/JC1 infected in human Huh7.5 cells assessed as reduction in viral RNA levels incubated for 72 hrs by qRT-PCR analysis; type: toxicity, cell-based; settings: read-out: Ratio CC50/EC50
Summary of the method: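 Selectivity index = CC50/EC50. CC50: Huh7.5 cells seeded at 3×10^4/cm², medium with compound added at 24 h, MTT read at 96 h. EC50: HCVcc-infected Huh7.5 cells treated for 72 h, HCV RNA by qRT-PCR normalised to GAPDH. Serial 1:5 dilutions in eight steps, Reed & Muench calculation, means ± SD of three independent experiments.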

Hepatitis C virus [8] = experiment: Antiviral activity against HCV expressing NS5B S282T mutant by qRT-PCR analysis based by Reed-Muench method; type: functional, organism-based, Hepacivirus hominis
Summary of the method: (§2)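 Huh7.5 cells seeded at 3×10^4/cm², infected 24 h later with wild-type or mutant HCV stock while compound or solvent was added at the same time. Intracellular HCV RNA measured by qRT-PCR at 72 h, normalised to GAPDH, 2^-ΔCT method. EC50 by Reed & Muench from eight-step 1:5 serial dilutions, triplicate wells.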

Hepatitis C virus [9] = experiment: Antiviral activity against wild type HCV by qRT-PCR analysis based by Reed-Muench method; type: functional, organism-based, Hepacivirus hominis; summary of the method: as §1
[10] = Oral bioavailability in Sprague-Dawley rat 15 mg/kg measured after 0.25 to 72 hrs by LC-MS/MS analysis; type: ADME, organism-based; settings: in vivo
[11] = Selectivity index, ratio of CC50 for cytotoxicity in African green monkey Vero E6 cells to EC50 for Antiviral activity against Zika virus infected in Vero E6 cells; type: toxicity, cell-based, Vero C1008; settings: read-out: Ratio CC50/EC50
[12] = Cytotoxicity in African green monkey Vero E6 cells assessed as reduction in cell viability; type: cell-based, Vero C1008; settings: chlorocebus sabaeus
Hepatitis C virus [13] = experiment: Antiviral activity against HCV expressing NS3 D168V mutant by qRT-PCR analysis based by Reed-Muench method; type: functional, organism-based, Hepacivirus hominis; summary of the method: as §2

Compound	CC50 at 96 h [1]	selectivity ratio [2]	EC50 (Hepatitis C virus [3])	other results
CCC(=O)N(C)CCN(C)c1ccc(C#N)c(CN2CCN(c3ccc(Cl)cc3)CC2)c1	40 µM	5	7290 nM	
CN(C)CCN(C)c1ccc(C#N)c(CN2CCN(c3ccccc3)CC2)c1	50.2 µM	55	902 nM	
CC(C)CCNc1ccc(C#N)c(CN2CCN(c3ccc(Cl)cc3)CC2)c1	> 200 µM	> 1	119000 nM	
CN(C)CCCN(C)c1ccc(C#N)c(CN2CCN(c3ccc(Cl)cc3)CC2)c1	15.6 µM	36	423 nM	
CN1CCCN(c2ccc(C#N)c(CN3CCN(c4ccc(Cl)cc4)CC3)c2)CC1	12.5 µM	81	153 nM	
Cc1cc(CCCOc2c(C)cc(-c3noc(C(F)(F)F)n3)cc2C)on1 [PLECONARIL]				EC50 (Coxsackievirus B3): 2 nM; CC50 [4]: > 1050 nM; selectivity ratio [5]: > 525
CC1CN(Cc2cc(N(C)CCN(C)C)ccc2C#N)CCN1c1ccc(Cl)cc1 (stereo not given)	13.7 µM	42	321 nM	
Cc1ccc(NCc2cc(N3CCOCC3)ccc2C#N)cc1	133 µM			EC50 (Hepatitis C virus [6]): > 66700 nM
CN(C)CCN(C)c1ccc(C#N)c(CN2CCN(c3ccc(Cl)nc3)CC2)c1	52.6 µM	21	2510 nM	
CN(C)CCN(C)c1cccc(CN2CCN(c3ccc(Cl)cc3)CC2)c1	13.6 µM	14	936 nM	
CC(C)OC(=O)[C@H](C)N[P@](=O)(OC[C@H]1O[C@@H](n2ccc(=O)[nH]c2=O)[C@](C)(F)[C@@H]1O)Oc1ccccc1 [SOFOSBUVIR]	> 200 µM	> 1920	104 nM	selectivity ratio [7]: > 4350; EC50 (Hepatitis C virus [8]): 148 nM; EC50 (Hepatitis C virus [9]): 29.4 nM; EC50 (Hepatitis C virus [6]): 46 nM
CN(C)CCN(C)c1ccc(C#N)c(CN2CCN(c3ccc(C#N)cc3)CC2)c1	9.05 µM	4	1870 nM	
CN(C)CCN(C)c1ccc(C#N)cc1CN1CCN(c2ccc(Cl)cc2)CC1	14.6 µM	11	1330 nM	
N#Cc1ccc(NCc2ccccn2)cc1CN1CCN(c2ccc(Cl)cc2)CC1	> 200 µM	> 14	13700 nM	
N#Cc1ccc(N2CCC(N3CCCC3)CC2)cc1CN1CCN(c2ccc(Cl)cc2)CC1	13.5 µM	42	318 nM	
Cc1ccc(NCc2cc(N3CCN(C)CC3)ccc2C#N)cc1	37.4 µM			bioavailability [10]: < 5%; EC50 (Hepatitis C virus [6]): 1620 nM
CN(C)CCNc1ccc(C#N)c(CN2CCN(c3ccc(Cl)cc3)CC2)c1	14.8 µM	15	952 nM	
COc1ccc(N2CCN(Cc3cc(N(C)CCN(C)C)ccc3C#N)CC2)cc1	45.5 µM	31	1440 nM	
CN(C)CCN(C)c1ccc(C#N)c(CN2CCN(c3ccc(Br)cc3)CC2)c1	13.3 to 15.6 µM	128	104 nM	selectivity ratio [7]: 503; Activity (Hepatitis C virus [6]; Hepacivirus hominis): Dose-dependent effect; EC50 (Hepatitis C virus [6]): 31 nM
Cc1ccc(NCc2cc(N3CCCCC3)ccc2C#N)cc1	11.4 µM			EC50 (Hepatitis C virus [6]): > 7410 nM
CN1CCN(c2ccc(C#N)c(CN3CCN(c4ccc(Cl)cc4)CC3)c2)CC1	16.1 µM	20	783 nM	
CN(C)CCN(C)c1ccc(C#N)c(CN2CCNCC2)c1	> 200 µM	> 5	35000 nM	
CN(C)CCN(C)c1ccc(C#N)c(CN2CCC(c3ccc(Cl)cc3)CC2)c1	3.75 µM	26	142 nM	
CN(C)CCN(C)c1ccc(C#N)c(CN2CCN(c3ccc(Cl)cc3Cl)CC2)c1	9.85 µM	59	166 nM	

Compound	CC50 at 96 h [1]	selectivity ratio [2]	EC50 (Hepatitis C virus [3])	other results
CN(C)CCN(C)c1ccc(C#N)c(CN2CCN(c3ccc(F)cc3)CC2)c1	52.1 µM	70	749 nM	
N#Cc1ccc(NCCN2CCOCC2)cc1CN1CCN(c2ccc(Cl)cc2)CC1	76.3 µM	16	4690 nM	
CN1CCN(c2ccc(C#N)c(CNc3ccc(Cl)cc3)c2)CC1	18.3 µM			EC50 (Hepatitis C virus [6]): 420 nM
Cc1ccc(N2CCN(Cc3cc(N(C)CCN(C)C)ccc3C#N)CC2)cc1	36.2 µM	90	399 nM	
CN(C)CCN(C)c1ccc(C#N)c(CN2CCN(c3ccc(N)cc3)CC2)c1	55.2 µM	8	6430 nM	
Cc1ccc(N(C)Cc2cc(N3CCN(C)CC3)ccc2C#N)cc1	82 µM			EC50 (Hepatitis C virus [6]): 890 nM
CN(C)CCN(C)c1ccc(C#N)c(CN2CCN(c3ccncc3)CC2)c1	44.7 µM	16	2740 nM	
CN(C)CCN(C)c1ccc(C#N)c(CN2CCN(Cc3ccc(Cl)cc3)CC2)c1	15.6 µM	14	1050 nM	
CN(C)c1ccc(C#N)c(CN2CCN(c3ccc(Cl)cc3)CC2)c1	> 200 µM	> 3	57500 nM	
CN(C)CCN(C)c1ccc(C#N)c(CN2CCN(c3ccc(Cl)cc3[N+](=O)[O-])CC2)c1	12.5 µM	57	217 nM	
CN(C)CCN(C)c1ccc(C#N)c(CN2CCN(c3ccc(Cl)cc3F)CC2)c1	13.2 µM	64	205 nM	
NC(=O)c1ncn([C@@H]2O[C@H](CO)[C@@H](O)[C@H]2O)n1 [RIBAVIRIN]				selectivity ratio [11]: > 6; CC50 [12]: > 200 µM
Cc1cc(Cl)ccc1N1CCN(Cc2cc(N(C)CCN(C)C)ccc2C#N)CC1	10.1 µM	49	203 nM	
CNCCN(C)c1ccc(C#N)c(CN2CCN(c3ccc(Cl)cc3)CC2)c1	15.8 µM	54	289 nM	
COc1ccc2c(O[C@@H]3C[C@H]4C(=O)N[C@]5(C(=O)NS(=O)(=O)C6CC6)C[C@H]5/C=C/CCCCN(C)C(=O)[C@@H]4C3)cc(-c3nc(C(C)C)cs3)nc2c1C				EC50 (Hepatitis C virus [9]): 9.2 nM; EC50 (Hepatitis C virus [13]): > 1000 nM
N#Cc1ccc(N2CCNCC2)cc1CN1CCN(c2ccc(Cl)cc2)CC1	13.7 µM	20	657 nM	
CN(C)CCN(C)c1ccc(C(N)=O)c(CN2CCN(c3ccc(Cl)cc3)CC2)c1	15.5 µM	13	1160 nM	
Cc1ccc(NCc2cc(N3CCNCC3)ccc2C#N)cc1	18.8 µM			EC50 (Hepatitis C virus [6]): 1680 nM
N#Cc1ccc(OCCN2CCCC2)cc1CN1CCN(c2ccc(Cl)cc2)CC1	16.6 µM	20	814 nM	
N#Cc1ccc(N2CCNC(=O)C2)cc1CN1CCN(c2ccc(Cl)cc2)CC1	> 200 µM	> 2	79400 nM	
COc1ccc(NCc2cc(N3CCN(C)CC3)ccc2C#N)cc1	48.2 µM			EC50 (Hepatitis C virus [6]): 2140 nM
CCN1CCCC1CNc1ccc(C#N)c(CN2CCN(c3ccc(Cl)cc3)CC2)c1 (stereo not given)	7.64 µM	16	454 nM	
CN(C)CCN(C)c1ccc(C#N)c(CN2CCN(c3ccc([N+](=O)[O-])cc3)CC2)c1	12.8 µM	40	314 nM	
CN(C)CCN(C)c1ccc(C#N)c(CN(C)c2ccc(Cl)cc2)c1	15.5 µM	30.6	506 nM	bioavailability [10]: < 5%; EC50 (Hepatitis C virus [6]): 180 nM
